Here are results for two molecules from ChEMBL document CHEMBL4622914, “Development of a bioavailable boron-containing PI-103 Bioisostere, PI-103BE” (Bioorg Med Chem Lett, 2020).

Data set [1] has as its system CWR22R. As to the kind of experiment: Antiproliferative activity against human 22Rv1 cells assessed as reduction in cell viability incubated for 4 days by coulter counter method. The data set is classed as functional, cell-based. The method, boiled down: (§1)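 Cancer cells were seeded at 50,000 per well in DMEM with 5% FBS. They were exposed to six compound doses for 4 days, with DMSO as vehicle control and a reference inhibitor as positive control. Cells were counted by Coulter counter. Survival ratio is treated cell number over vehicle cell number. IC50 was taken from dose–response curves. Triplicate experiments.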

The nature of data set [2]: Stability of compound in cell culture medium assessed as compound hydrolysis measured after 24 hrs. The data set is classed as physicochemical.
Data set [3] concerns MDA-MB-231. As to the kind of experiment: Antiproliferative activity against human MDA-MB-231 cells assessed as reduction in cell viability incubated for 4 days by coulter counter method. The format is functional, cell-based. The method, boiled down: as §1
A short description of data set [4]: Drug concentration in ovariectomized nu/nu mouse plasma at 10 mg/kg, ip measured after 8 hrs by UHPLC-MS analysis. The format is ADME, organism-based. The settings on record: female.
Data set [5] in a line: Cmax in ovariectomized nu/nu mouse at 10 mg/kg, ip measured upto 24 hrs by UHPLC-MS analysis. The format is ADME, organism-based. Set-up: dose 10 mg/kg, route intraperitoneal. The following applies: female, in vivo.
A short description of data set [6]: Half life in ovariectomized nu/nu mouse at 10 mg/kg, ip measured upto 24 hrs by UHPLC-MS analysis. The settings on record: female, in vivo. The data set is classed as ADME, organism-based. The method, boiled down:
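Female ovariectomized Nu/Nu mice, 4–6 weeks old, received a single 10 mg/kg i.p. dose as an ethanol solution. Blood was drawn from the orbital sinus at 0.5, 1, 3, 8 and 24 h, one sampling per group, into EDTA. Plasma was spun at 4 °C and stored at −80 °C. Parent and metabolites were quantified by C18 UHPLC–TSQ Vantage MS/MS.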

In data set [7] the test system is PC-3. As to the kind of experiment: Antiproliferative activity against human PC3 cells assessed as reduction in cell viability incubated for 4 days by coulter counter method. The following applies: PC-3, 96 h. The format is functional, cell-based. The method, boiled down:
(§2)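 Cells seeded at 50,000 per well in DMEM with 5% FBS, exposed to six concentrations of compound for 4 days; DMSO as vehicle control. Cell numbers counted on a Coulter counter; survival ratio = treated/vehicle cell count. IC50 taken from dose-response curves. Triplicate experiments, mean ± SD.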

The nature of data set [8]: Stability of compound in cell culture medium assessed as compound hydrolysis measured after 8 hrs. The format is physicochemical.
A short description of data set [9]: Tmax in ovariectomized nu/nu mouse at 10 mg/kg, ip measured upto 24 hrs by UHPLC-MS analysis. The data set is classed as ADME, organism-based. The settings on record: female, in vivo.
Data set [10] is described as follows: Drug concentration in ovariectomized nu/nu mouse plasma at 10 mg/kg, ip measured after 1 hr by UHPLC-MS analysis. The settings on record: female. The format is ADME, organism-based.
The subject of data set [11] is A549. In words: Antiproliferative activity against human A549 cells assessed as reduction in cell viability incubated for 4 days by coulter counter method. The data set is classed as functional, cell-based. An outline of the steps: as §1
Data set [12] is described as follows: Stability of compound in cell culture medium assessed as compound hydrolysis measured after 1 hr. The data set is classed as physicochemical.
In data set [13] the test system is HeLa. As to the kind of experiment: Antiproliferative activity against human HeLa cells assessed as reduction in cell viability incubated for 4 days by coulter counter method. The format is functional, cell-based. The method, boiled down: as §1
Data set [14] is described as follows: Stability of compound in cell culture medium assessed as compound hydrolysis measured after 3 hrs. The data set is classed as physicochemical.
The nature of data set [15]: Stability of compound in cell culture medium assessed as compound hydrolysis measured after 0.5 hrs. The data set is classed as physicochemical.
The nature of data set [16]: Drug concentration in ovariectomized nu/nu mouse plasma at 10 mg/kg, ip measured after 3 hrs by UHPLC-MS analysis. The format is ADME, organism-based. The settings on record: female.
Data set [17] concerns SK-OV-3. In words: Antiproliferative activity against human SKOV3 cells assessed as reduction in cell viability incubated for 4 days by coulter counter method. The format is functional, cell-based. The settings on record: SK-OV-3, 96 h. An outline of the steps:
as §2

Data set [18] is described as follows: Drug concentration in ovariectomized nu/nu mouse plasma at 10 mg/kg, ip measured after 0.5 hrs by UHPLC-MS analysis. The data set is classed as ADME, organism-based. The following applies: female.
Data set [19] in a line: AUC in ovariectomized nu/nu mouse at 10 mg/kg, ip measured upto 24 hrs by UHPLC-MS analysis. The data set is classed as ADME, organism-based. Set-up: dose 10 mg/kg, time < 24 hr, route intraperitoneal. The settings on record: female, in vivo.

As usually defined, the IC50 is the midpoint of a concentration-inhibition curve. As usually defined, the Cmax is the highest concentration seen after dosing. A word on the half-life: it is the time needed for the level to fall by half in the phase considered. A higher half-life goes with slow loss. The term Tmax denotes the time at which the peak concentration occurs. What is called AUC is concentration integrated over time. Regarding `Oc1cccc(-c2nc(N3CCOCC3)c3oc4ncccc4c3n2)c1` [PI-103], the half-inhibitory concentration (IC50) in [1] (22Rv1, 96 h) is 0.1 µM; in [3] (MDA-MB-231, 96 h), 0.14 µM; in data set [7] it was 0.17 µM; in data set [11] (A549, 96 h), 0.18 µM; in data set [13] (96 h), 0.16 µM; in [17], 0.11 µM. The Drug degradation came out at 0.14 µM in data set [2]; 0.12 µM in data set [8]; 0.08 µM in [12]; 0.12 µM in data set [14]; 0.05 µM in data set [15]. Besides, the concentration at 8 h in [4] was found to be 0.3 ng/mL. The molecule also registered a Cmax in data set [5] of 1.4 ng/mL. The molecule further showed a half-life in data set [6] of 2 h. Further, the Tmax in data set [9] worked out at 1 h. The molecule further had a concentration at 1 h in data set [10] of 1.4 ng/mL. The molecule further displayed a concentration at 3 h in data set [16] of 1 ng/mL. Further, the concentration at 0.5 h in data set [18] turned out to be 0.1 ng/mL. Further, the AUC at 24 h in data set [19] stood at 9.7 ng·h/mL.

With `OB(O)c1cccc(-c2nc(N3CCOCC3)c3oc4ncccc4c3n2)c1`, the Activity entry in data set [1], in data set [3], in [11] and in data set [13] was “Dose-dependent effect” in each case. The Drug degradation turned out to be 3.53 µM in data set [2]; 3.55 µM in data set [8]; 3.08 µM in data set [12]; 3.52 µM in [14]; 2.39 µM in [15].
